The target in test [1] is T1, Nitric oxide synthase, inducible (Mus musculus, UniProt P29477).
T1 sequence (P29477 whole entry): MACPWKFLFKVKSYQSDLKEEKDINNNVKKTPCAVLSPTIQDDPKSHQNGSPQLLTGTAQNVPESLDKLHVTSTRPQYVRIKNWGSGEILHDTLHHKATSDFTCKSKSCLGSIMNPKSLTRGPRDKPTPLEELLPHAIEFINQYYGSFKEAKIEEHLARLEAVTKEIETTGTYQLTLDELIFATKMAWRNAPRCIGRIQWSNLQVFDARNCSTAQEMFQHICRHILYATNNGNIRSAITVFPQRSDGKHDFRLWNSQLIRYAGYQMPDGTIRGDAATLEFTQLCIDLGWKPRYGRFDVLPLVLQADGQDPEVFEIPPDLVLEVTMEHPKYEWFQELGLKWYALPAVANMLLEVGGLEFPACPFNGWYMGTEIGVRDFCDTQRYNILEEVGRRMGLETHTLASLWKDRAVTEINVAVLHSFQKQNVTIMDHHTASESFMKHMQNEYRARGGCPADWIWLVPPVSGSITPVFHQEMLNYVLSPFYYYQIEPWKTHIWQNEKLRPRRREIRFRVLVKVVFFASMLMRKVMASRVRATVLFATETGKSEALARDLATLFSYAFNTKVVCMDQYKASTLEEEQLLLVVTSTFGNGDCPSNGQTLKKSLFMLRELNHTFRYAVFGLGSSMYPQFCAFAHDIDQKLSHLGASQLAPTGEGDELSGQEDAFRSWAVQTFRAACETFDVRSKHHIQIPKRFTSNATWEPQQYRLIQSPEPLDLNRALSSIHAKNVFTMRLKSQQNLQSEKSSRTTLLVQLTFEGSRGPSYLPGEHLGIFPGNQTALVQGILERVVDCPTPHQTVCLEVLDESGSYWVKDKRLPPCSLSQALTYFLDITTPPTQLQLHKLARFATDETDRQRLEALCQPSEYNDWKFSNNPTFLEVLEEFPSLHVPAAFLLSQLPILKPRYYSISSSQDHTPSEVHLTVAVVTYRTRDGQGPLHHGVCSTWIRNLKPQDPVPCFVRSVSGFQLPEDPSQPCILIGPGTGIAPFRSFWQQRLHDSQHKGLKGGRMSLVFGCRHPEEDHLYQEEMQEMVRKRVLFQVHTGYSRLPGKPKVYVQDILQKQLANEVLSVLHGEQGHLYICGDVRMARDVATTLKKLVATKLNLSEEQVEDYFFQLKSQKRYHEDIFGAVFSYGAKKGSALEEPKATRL
As to the kind of experiment: Inhibition of recombinant mouse macrophage iNOS expressed in Escherichia coli. The essentials:
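Enzyme purified from E. coli, added to start the reaction. Conditions: 30 °C, 100 mM Hepes pH 7.4, 10 µM L-arginine, 100 µM DTT, 100 µM NADPH, 6.5 µM H4B, […], no added Ca2+ or calmodulin. NO capture was read as the A400 rise over 1 min.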

The target of a further test is Nitric oxide synthase 1 (Rattus norvegicus, UniProt P29476). Put plainly: Inhibition of recombinant rat brain nNOS expressed in Escherichia coli.
Chain of Nitric oxide synthase 1 (P29476 whole entry): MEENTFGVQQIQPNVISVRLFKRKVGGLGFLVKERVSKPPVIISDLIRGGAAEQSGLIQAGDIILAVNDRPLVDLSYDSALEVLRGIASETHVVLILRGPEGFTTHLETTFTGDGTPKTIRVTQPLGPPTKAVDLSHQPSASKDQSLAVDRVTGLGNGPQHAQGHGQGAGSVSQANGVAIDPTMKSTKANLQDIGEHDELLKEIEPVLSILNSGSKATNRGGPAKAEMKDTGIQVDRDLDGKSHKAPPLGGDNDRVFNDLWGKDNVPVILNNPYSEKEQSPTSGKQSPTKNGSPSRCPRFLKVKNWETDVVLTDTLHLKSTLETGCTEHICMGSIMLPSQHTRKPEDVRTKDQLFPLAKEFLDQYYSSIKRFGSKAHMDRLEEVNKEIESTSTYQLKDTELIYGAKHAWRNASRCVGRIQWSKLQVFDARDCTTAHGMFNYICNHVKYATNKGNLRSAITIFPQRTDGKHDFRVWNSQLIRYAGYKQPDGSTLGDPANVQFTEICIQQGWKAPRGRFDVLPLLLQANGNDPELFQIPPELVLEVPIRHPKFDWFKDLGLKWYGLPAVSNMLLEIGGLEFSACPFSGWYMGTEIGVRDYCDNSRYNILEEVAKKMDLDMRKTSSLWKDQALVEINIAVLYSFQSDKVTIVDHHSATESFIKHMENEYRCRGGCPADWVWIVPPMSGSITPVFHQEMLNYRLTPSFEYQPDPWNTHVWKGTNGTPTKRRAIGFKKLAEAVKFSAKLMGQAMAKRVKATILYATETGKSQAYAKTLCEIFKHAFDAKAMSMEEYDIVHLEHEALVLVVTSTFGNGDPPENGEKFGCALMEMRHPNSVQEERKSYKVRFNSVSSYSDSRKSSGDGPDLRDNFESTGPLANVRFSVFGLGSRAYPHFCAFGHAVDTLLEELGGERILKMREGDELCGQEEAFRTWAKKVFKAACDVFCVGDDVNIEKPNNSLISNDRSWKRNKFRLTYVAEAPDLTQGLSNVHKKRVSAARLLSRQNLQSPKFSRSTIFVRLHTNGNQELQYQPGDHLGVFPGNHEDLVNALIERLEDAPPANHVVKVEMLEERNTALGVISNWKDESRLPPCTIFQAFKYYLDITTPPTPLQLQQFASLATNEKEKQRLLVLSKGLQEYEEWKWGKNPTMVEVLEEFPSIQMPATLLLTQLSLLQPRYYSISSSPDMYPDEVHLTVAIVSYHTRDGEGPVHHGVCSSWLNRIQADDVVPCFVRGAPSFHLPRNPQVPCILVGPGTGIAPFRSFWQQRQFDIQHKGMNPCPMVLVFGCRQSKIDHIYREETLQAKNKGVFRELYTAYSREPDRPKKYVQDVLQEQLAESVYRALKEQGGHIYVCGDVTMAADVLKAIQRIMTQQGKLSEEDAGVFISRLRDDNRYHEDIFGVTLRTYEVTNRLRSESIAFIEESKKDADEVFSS
The target in a further test is T2, Nitric oxide synthase 3 (Bos taurus, UniProt P29473).
T2 sequence (P29473 whole entry): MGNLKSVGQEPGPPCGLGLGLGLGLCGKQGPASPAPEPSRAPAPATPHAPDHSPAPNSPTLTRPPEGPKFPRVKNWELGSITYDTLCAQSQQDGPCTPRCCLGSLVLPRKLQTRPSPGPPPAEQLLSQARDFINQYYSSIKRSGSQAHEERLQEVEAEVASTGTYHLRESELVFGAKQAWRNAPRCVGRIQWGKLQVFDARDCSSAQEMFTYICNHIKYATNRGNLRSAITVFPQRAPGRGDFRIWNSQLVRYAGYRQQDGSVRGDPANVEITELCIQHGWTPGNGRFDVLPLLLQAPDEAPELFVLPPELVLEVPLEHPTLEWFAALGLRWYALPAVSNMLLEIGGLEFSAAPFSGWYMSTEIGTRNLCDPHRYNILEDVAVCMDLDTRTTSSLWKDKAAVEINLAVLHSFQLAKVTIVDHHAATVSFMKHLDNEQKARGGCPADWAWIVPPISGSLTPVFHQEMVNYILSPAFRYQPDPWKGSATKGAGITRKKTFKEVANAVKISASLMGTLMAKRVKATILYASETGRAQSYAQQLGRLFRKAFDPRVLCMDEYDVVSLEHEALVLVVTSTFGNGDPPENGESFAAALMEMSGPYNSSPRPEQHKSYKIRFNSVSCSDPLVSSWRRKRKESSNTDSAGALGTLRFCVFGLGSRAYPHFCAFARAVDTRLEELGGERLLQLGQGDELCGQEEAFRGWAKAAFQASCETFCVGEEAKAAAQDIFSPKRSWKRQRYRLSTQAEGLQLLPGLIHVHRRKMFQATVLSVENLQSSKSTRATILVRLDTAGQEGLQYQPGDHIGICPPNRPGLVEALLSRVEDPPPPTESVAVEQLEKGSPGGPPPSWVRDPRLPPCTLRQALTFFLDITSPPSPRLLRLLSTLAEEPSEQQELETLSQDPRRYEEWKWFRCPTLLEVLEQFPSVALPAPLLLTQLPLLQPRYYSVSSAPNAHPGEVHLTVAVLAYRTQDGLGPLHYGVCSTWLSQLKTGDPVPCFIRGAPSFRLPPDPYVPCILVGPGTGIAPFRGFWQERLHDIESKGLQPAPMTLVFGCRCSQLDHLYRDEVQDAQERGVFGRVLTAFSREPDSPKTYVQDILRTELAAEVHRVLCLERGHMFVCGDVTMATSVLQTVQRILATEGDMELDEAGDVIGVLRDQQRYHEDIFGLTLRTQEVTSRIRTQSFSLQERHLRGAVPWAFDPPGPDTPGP
Put plainly: Inhibition of recombinant bovine eNOS expressed in Escherichia coli.

The nature of test [2]: Selectivity for nNOS over eNOS.
The nature of test [3]: Selectivity for nNOS over iNOS.

What is called IC50 is the point on the concentration scale where inhibition reaches its midpoint. Usually Ki stands for a measure of affinity in units of concentration, obtained from inhibition or displacement. Consider `NCCC[C@H](O)C[C@@H](N)CCCN=C(N)N[N+](=O)[O-]`, for which the results for the IC50 (in test [1]; on Nitric oxide synthase 1; at Nitric oxide synthase 3) were 361 µM, 23.5 µM and 1390 µM, respectively. Besides, the Ki on Nitric oxide synthase 1 turned out to be 2.8 µM.
Consider `N=C(NCCC[C@H](N)C[C@@H](O)CCN)N[N+](=O)[O-]`, for which the IC50 was 257 µM in test [1], 2.4 µM at Nitric oxide synthase 1 and 1140 µM on Nitric oxide synthase 3. The Ki at Nitric oxide synthase 1 worked out at 0.29 µM. Further, the Ratio IC50 was 475 in test [2] and 107 in test [3].
As for `N=C(NCCC[C@H](N)C[C@@H](O)CCCN)N[N+](=O)[O-]`, the Ratio IC50 in test [2] was 59; in test [3], 15.
On to `N=C(NCCC[C@H](N)C[C@H](O)CCO)N[N+](=O)[O-]`, for which the Ratio IC50 was 9.9 in test [2] and 7.7 in test [3].
As to `N=C(NCCC[C@H](N)C[C@H](O)CCCN)N[N+](=O)[O-]`, the values for the IC50 (in test [1]; at Nitric oxide synthase 1; on Nitric oxide synthase 3) were 313 µM, 6.8 µM and 1530 µM, respectively. Moreover, on Nitric oxide synthase 1, the Ki was determined as 0.83 µM. The Ratio IC50 was found to be 225 in test [2] and 33 in test [3].
Take `NCC[C@@H](O)C[C@@H](N)CCCN=C(N)N[N+](=O)[O-]`: the IC50 was 167 µM in test [1], 9.4 µM on Nitric oxide synthase 1 and 1340 µM at Nitric oxide synthase 3. The Ki on Nitric oxide synthase 1 came out at 1.1 µM.
As to `N=C(NCCC[C@H](N)C[C@H](O)CCN)N[N+](=O)[O-]`, the Ratio IC50 in test [2] is 143; in test [3], 18.
As for `NC(=NCCC[C@H](N)C[C@H](O)CCO)N[N+](=O)[O-]`, the IC50 is 1290 µM in test [1], 168 µM at Nitric oxide synthase 1 and 1660 µM at Nitric oxide synthase 3.
On to `NC(=NCCC[C@H](N)C[C@@H](O)CCO)N[N+](=O)[O-]`, for which the results for the IC50 (in test [1]; at Nitric oxide synthase 1; on Nitric oxide synthase 3) were 331 µM, 106 µM and 1090 µM, respectively.
`N=C(NCCC[C@H](N)C[C@@H](O)CCCO)N[N+](=O)[O-]`: the Ratio IC50 in test [2] stood at 10.1; in test [3], 2.1.
In the same order, the values of `N=C(NCCC[C@H](N)C[C@@H](O)CCO)N[N+](=O)[O-]` are 10.2 and 3.1.
For `NC(=NCCC[C@H](N)C[C@@H](O)CCCO)N[N+](=O)[O-]`, the IC50 was found to be 524 µM in test [1], 255 µM on Nitric oxide synthase 1 and 2580 µM at Nitric oxide synthase 3.
Regarding `N=C(NCCC[C@H](N)C[C@H](O)CCCO)N[N+](=O)[O-]`, the figures for the IC50 (in test [1]; at Nitric oxide synthase 1; on Nitric oxide synthase 3) were 266 µM, 490 µM and 879 µM, respectively. For the same compound, the Ratio IC50 was determined as 1.8 in test [2] and 0.54 in test [3].

(Values after ChEMBL document CHEMBL1149653, “Hydroxyethylene isosteres of selective neuronal nitric oxide synthase inhibitors” (Bioorg Med Chem, 2007).)
